# LYPLA1 inh: blocks human lysophospholipase 1, a PME1 counter-screen. recombinant LYPLA1, FP-Rh probe fluorescence polarization. inhibition, % at 5.9 µM. 320,000 compounds, 0.16% hits;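 active = inhibition above the mean of all tested compounds plus 3 SD, set per campaign, cut at about 14% in these data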;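 note: inhibitors block serine hydrolase probe labeling of LYPLA1 so polarization falls; 0% = enzyme with DMSO and 100% = wells lacking LYPLA1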
# PAD4 FP inh: PAD4 (human) enzyme inhibition; Q9UM07; recombinant PAD4, RCA probe fluorescence polarization; inhibition, % at 6.36 µM; 330,000 compounds, 0.41% hits;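 active = percent inhibition above a cutoff equal to the mean of all tested compounds plus 3 SD, cut at about 15% in these data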;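 note: 0% = PAD4 with RCA probe and DMSO and 100% = probe without PAD4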
# Target sequence (Q9UM07 whole entry, looked up): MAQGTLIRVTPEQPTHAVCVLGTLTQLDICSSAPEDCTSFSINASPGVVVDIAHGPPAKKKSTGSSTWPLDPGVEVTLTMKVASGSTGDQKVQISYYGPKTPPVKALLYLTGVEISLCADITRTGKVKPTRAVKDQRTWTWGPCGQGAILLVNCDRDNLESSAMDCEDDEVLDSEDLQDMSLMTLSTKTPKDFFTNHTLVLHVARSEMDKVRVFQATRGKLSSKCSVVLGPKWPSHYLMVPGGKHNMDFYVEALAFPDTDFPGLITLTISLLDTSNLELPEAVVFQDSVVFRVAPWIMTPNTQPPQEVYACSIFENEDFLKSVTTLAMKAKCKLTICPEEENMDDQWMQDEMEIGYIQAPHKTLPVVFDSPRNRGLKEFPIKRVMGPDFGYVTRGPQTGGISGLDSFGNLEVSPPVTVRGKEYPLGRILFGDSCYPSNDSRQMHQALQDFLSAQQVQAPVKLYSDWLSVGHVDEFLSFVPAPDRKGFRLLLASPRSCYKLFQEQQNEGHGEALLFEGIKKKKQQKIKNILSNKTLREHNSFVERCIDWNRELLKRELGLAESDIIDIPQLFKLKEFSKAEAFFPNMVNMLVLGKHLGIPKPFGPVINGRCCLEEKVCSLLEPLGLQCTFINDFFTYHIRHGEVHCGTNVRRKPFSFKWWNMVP
# PME-1 inh: blocks human protein phosphatase methylesterase 1; recombinant PME-1, FP-Rh probe fluorescence polarization; inhibition, % at 5.9 µM; 320,000 compounds, 0.53% hits; AID 2130;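 active = inhibition above the campaign mean of all compounds plus 3 SD, cut at about 26% in these data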;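 note: competitive labeling of PME-1 active site by serine hydrolase directed probe; 0% = PME-1 with DMSO and 100% = wells lacking PME-1 enzyme; inhibitors block probe labeling so polarization falls and inhibition rises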
# LYPLA2 inh: blocks human lysophospholipase 2, a PME1 counter-screen. AID 2177. 320,000 compounds, 0.38% hits. recombinant LYPLA2, FP-Rh probe fluorescence polarization. inhibition, % at 5.9 µM;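 active = inhibition above the screen-wide mean plus 3 SD, limit set per campaign, cut at about 26% in these data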;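 note: 0% = LYPLA2 with DMSO and 100% = wells lacking LYPLA2 enzyme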
# Fam108B inh: blocks mouse Fam108B hydrolase in RBBP9 counter-screen; 300,000 compounds, 0.33% hits; recombinant Fam108B, FP-Rh probe fluorescence polarization; inhibition, % at 9.51 µM;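 active = inhibition above the screen mean inhibition plus 3 SD, computed separately per campaign, cut at about 18% in these data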;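 note: inhibitors lower polarization as less probe binds the enzyme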
# RBBP9 inhibitor: inhibitors of human serine hydrolase RBBP9. 220,000 compounds, 0.2% hits. AID 1515. recombinant RBBP9, FP-Rh probe fluorescence polarization. O75884. inhibition, % at 7.94 µM;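 active = inhibition above the campaign mean of all tested compounds plus 3 SD, cut at about 14% in these data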;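 note: plate controls were DMSO wells with RBBP9 for no effect and wells lacking RBBP9 protein for full effect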
#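 Test system – recombinant human RBBP9 · Input – RBBP9 2.5 µM in dispensing solution, pre-mixing · Medium – Tris buffer pH 8.0, NaCl, Pluronic · Schedule – preincubation 30 min plus labeling 45 min at 25 °C · Measured by – fluorescence polarization · Measure – % inhibition · Controls – DMSO and no-protein wells · Replicates – one well per compound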
# PAD4 confirm: PAD4 (human) inhibition, confirmed; shares compounds with PAD4 FP inh; 1,200 compounds, 28% hits; AID 488796; inhibition, % at 6.36 µM; recombinant PAD4, RCA probe fluorescence polarization;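 active = mean inhibition across replicates above the hit cutoff set by the earlier primary screen, cut at about 15% in these data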;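 note: inhibitors block active-site labeling by the probe so polarization falls; 0% = PAD4 with probe and DMSO and 100% = probe without PAD4 enzyme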
# The depositor's hits bear a star; x = not tested or not shown. Compounds with a hit are over-represented: about 1.3% of the library has one in this group of screens.
SMILES,LYPLA1 inh,PAD4 FP inh,PME-1 inh,LYPLA2 inh,Fam108B inh,RBBP9 inhibitor,PAD4 confirm
CS(=O)(=O)c1ccc(NS(=O)(=O)c2ccc3ccccc3c2)cc1,9,-9,3,-1,8,x,x
CC(=O)c1cccc(OCc2cc(C(=O)N3CCSCC3)no2)c1,-1,35*,2,5,-1,x,6
O=C(Nc1nccs1)c1ccc(Br)s1,0,-1,2,11,-2,x,x
C[C@@H]1CN([C@@H](C)CO)C(=O)c2cc(N(C)C)ccc2O[C@@H]1CN(C)S(C)(=O)=O,x,-2,x,x,x,x,x
COc1cc(C#N)c(NC(=O)CN2CCN(CCO)CC2)cc1OC,5,-5,-2,2,0,-1,x
COc1cc(/C=C2\C(=O)N(CCC#N)N=C2C)ccc1OCC(=O)Nc1ccccc1,-1,51*,0,-3,-5,8,-8
COC(=O)N1C(=O)[C@@](c2ccccc2)(C2CCCC2)N1C(=O)OC,2,4,23,0,6,x,x
CCN(CC)C(=O)c1cccc(NC(=O)C2CCN(C(=O)c3cccs3)CC2)c1,x,3,x,x,x,x,x
CCn1c(-c2ccccn2)nc2cc(S(=O)(=O)N(C)C)ccc21,3,-4,2,3,-7,x,x
O=C(Nc1nc(-c2ccc(S(=O)(=O)N3CCOCC3)cc2)cs1)c1ccccc1,-30,15*,-34,-37,-31,-20,19*
COc1ccc(CCN2C(=O)CC(Nc3ccc(N4CCOCC4)cc3)C2=O)cc1OC (configuration not stated),0,20*,4,7,3,8,19*
CC1(C)c2ccccc2N2CCC(=O)NC21/C=C/c1ccco1 (configuration not stated),-3,17*,-14,-9,-6,-9,-3
O=C(CN1CCN(c2ccccn2)CC1)Nc1nc2ccccc2s1,-1,18*,3,-2,-8,x,6
Cc1cc(C)nc(SCc2ccc(C(=O)N/N=C/c3ccc(C(=O)O)cc3)cc2)n1,-6,-2,-14,2,-4,-4,x
CCCSc1nnc(NC(=O)c2ccco2)s1,-2,-3,0,-7,2,-3,x
CC1=CC(C)(C)N2C(=O)C3(C(C#N)=C(N)OC4=C3C(=O)CC(C)(C)C4)c3c(C)c(C)cc1c32 (configuration not stated),3,40*,3,-7,-4,-10,-4
O=C(NC(=S)NC1CCN(Cc2ccccc2)CC1)c1ccc(F)cc1,-4,33*,-1,-2,-7,x,37*
O=C(NC1CCCCC1)C(c1cccs1)N(CCCN1CCOCC1)C(=O)c1ccc(-c2ccccc2)[nH]1 (configuration not stated),0,63*,0,1,-3,-7,-5
C=CCOc1ccc(C2NC(=S)NC3=C2CCc2ccccc23)cc1 (configuration not stated),-5,2,1,-2,-1,2,x
O=[N+]([O-])c1ccc(Sc2ccccn2)nc1,3,-4,1,3,0,-1,x
CC(=O)NC(c1cccs1)c1cc([N+](=O)[O-])c2cccnc2c1O (configuration not stated),-3,25*,34*,-4,-1,-5,4
COc1ccccc1NS(=O)(=O)c1cc(C(=O)NCC(c2ccco2)N2CCCCC2)ccc1C (configuration not stated),1,1,5,-2,0,x,x
Cn1cc(S(=O)(=O)N2CCCC2)cc1C(=O)N1CCN(c2ccccc2)CC1,2,-2,1,-1,-3,x,x
COc1ccc(-n2[nH]c(C)cc2=O)cc1,4,64*,7,-6,0,-1,3
CC(C)OCCCNC(=S)NNC(=O)c1ccc(Cl)c(Cl)c1,3,2,2,5,5,2,x
SMILES,LYPLA1 inh,PAD4 FP inh,PME-1 inh,LYPLA2 inh,Fam108B inh,RBBP9 inhibitor,PAD4 confirm
COc1ccc(NC(=O)COC(=O)Cc2coc3cc(OC)ccc23)c(OC)c1,x,1,x,x,x,x,x
Cn1nc([N+](=O)[O-])c(C(C#N)c2nc3ccccc3n2C)c(Cl)c1=O (configuration not stated),11,26*,20,6,10,2,17*
O=C(CC1Nc2cccc3cccc(c23)NC1=O)Nc1ccc(F)cc1 (configuration not stated),-3,59*,18,-1,1,-2,3
CC1=NN(c2ccc(C(=O)O)c(N)c2)C(=O)C1,1,25*,-7,8,11,6,17*
NNC(=O)c1cc(NS(=O)(=O)c2cccs2)cc(NS(=O)(=O)c2cccs2)c1,x,-4,x,x,x,x,x
Cc1ccccc1N1CCN(C(=S)c2ccc([N+](=O)[O-])cc2)CC1,-2,20*,-9,-8,2,-8,2
O=C(O)c1cccc(NN=C2c3ccccc3-c3ccccc32)c1,x,x,x,x,x,3,x
Cc1c(C)c2ccc(OC(C)C(=O)NCCc3c[nH]c4ccccc34)cc2oc1=O (configuration not stated),-1,4,5,7,3,x,x
Cc1ccc(-c2nn(-c3ccccc3)cc2/C=C2\SC(=S)N(CC(=O)O)C2=O)cc1,-1,15*,3,-3,-7,-6,3
CC(CCc1ccccc1)NC(=O)CNC(=O)COc1ccccc1 (configuration not stated),-3,30*,-3,10,0,5,-2
O=C(O)CN1C(=O)/C(=C\c2ccccc2OCc2ccc(Cl)cc2)SC1=S,0,22*,-3,11,3,x,2
Cc1cc2c(cc1S(=O)(=O)CCC(=O)NCCc1ccccc1)OCC(=O)N2,0,4,2,2,-1,x,x
COc1ccc(CNS(=O)(=O)c2ccc(-n3cnnn3)c(OC)c2)cc1,4,5,-7,1,0,x,x
Cc1ccc(C(=O)CCC(=O)N2CCC(C(N)=O)CC2)s1,1,-7,-4,9,x,x,x
NC(=O)c1ccc(NC(=O)CSC(=O)c2ccccc2)cc1,x,17*,x,x,x,x,8
CCCCCOC(=O)c1c(N)n(CCOC)c2nc3ccccc3nc12,0,26*,-1,5,10,-3,-10
CN(C)S(=O)(=O)c1cccc(NC(=S)N/N=C/c2ccco2)c1,1,-2,8,2,-7,-6,x
CCOC(=O)c1ccccc1NC(=O)CSC(C)C(=O)Nc1cc(C)on1 (configuration not stated),0,0,-2,0,1,x,x
COc1cccc(Oc2nccc(N(C)C)c2C#N)c1,-1,-3,-1,0,-4,3,x

# Screens (PubChem)
